The text below walks through data of ChEMBL document CHEMBL3352791, “Thioaryl naphthylmethanone oxime ether analogs as novel anticancer agents” (J Med Chem, 2014).

SMILES strings stand for the structures. The source made the active and inactive calls. No cut-off for these calls is given here.

Series [1] concerns MDA-MB-231. Put plainly: Cell cycle arrest in human […] cells assessed as accumulation at S phase at 7.5 uM by propidium iodide staining by FACS analysis (reference value: 13.72%). The format is functional. (In general: Flow cytometry measures light scatter and fluorescence of single cells or particles in a stream.)
Series [2] in a line: Safety index, ratio of IC50 for human MCF10A cells to EC50 for human COLO205 cells. The format is toxicity, cell-based, COLO 205. Particulars: MCF10A cells versus COLO205 cells, read-out: Ratio IC50/EC50. An outline of the steps:
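Safety index is the IC50 in the normal cells divided by the EC50 in the cancer cells. Both values come from MTT assays: cells in DMEM with 10% FBS, serum-starved 4 h, then exposed to compound across a 100nM-50µM dose range with 0.1% DMSO as vehicle control.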

Series [3] concerns MCF7. Put plainly: Antiproliferative activity against human ER-negative MCF7 cells after 72 hrs by MTT assay. The class given is functional, cell-based. Particulars: MCF7, 72 h. For orientation: Tetrazolium dyes change colour on reduction, which living cells bring about.
In series [4] the test system is MDA-MB-231. Put plainly: Cell cycle arrest in human […] cells assessed as accumulation at G2 phase at 7.5 uM by propidium iodide staining by FACS analysis (reference value: 22.74%). The class given is functional.
Series [5] in a line: Antiproliferative activity against human DLD1 cells after 24 hrs by MTT assay. As to conditions: DLD-1, 24 h. The class given is functional, cell-based. In short, it runs like this: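 MTT viability: cells seeded at 1×10^4 per well in DMEM with 10% FBS, left to adhere overnight, then serum-starved 4 h. Compounds were given at a range of doses, with 0.1% DMSO vehicle as control. EC50 was taken from dose-response curves spanning 100nM-50µM. Data are mean ± SEM from at least three independent experiments.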

Series [6] concerns the target Phosphodiesterase 3 (Homo sapiens) (UniProt Q14432+Q13370). Put plainly: Inhibition of PDE3 CAT (unknown origin) activity at 1 to 10 uM. The format is protein assay. An outline of the steps: (§1)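 Recombinant PDE isoform activity was read by fluorescence polarization. A binding reagent complexes with the nucleotide monophosphate that the phosphodiesterase generates from cAMP/cGMP, and this raises the polarization of the labelled substrate. Reference standards were PDE1A3 10µM IBMX, PDE2A3 1nM BAY 60-7550, PDE3CAT 1µM cilostazol, PDE4CAT rolipram, PDE5CAT 0.1µM sildenafil, PDE7A […], PDE8A1 10µM BRL-50481, PDE9A1 1µM SB 36216 and PDE11A1 dipyridamole.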

Series [7] addresses cGMP-specific 3',5'-cyclic phosphodiesterase (Canis lupus familiaris) (UniProt O77746). Put plainly: Inhibition of PDE5 CAT (unknown origin) activity at 1 to 10 uM. As to conditions: Homo sapiens. An outline of the steps:
as §1

The test system of series [8] is MDA-MB-231. Put plainly: Cytotoxicity against human […] cells assessed as cell viability at 5 uM by MTT assay in presence of z-IETD-FMK caspase-8 inhibitor. The class given is functional, cell-based. In short, it runs like this:
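Cells seeded 1×10^4/well in DMEM with 10% FBS, adhered overnight, serum-starved 4 h; pre-incubated 2 h with Z-IETD-FMK or Z-LEHD-FMK (10µM each), then 5μM compound for a further 24 h; viability by MTT.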

For series [9], the target named is Epidermal growth factor receptor (Homo sapiens) (UniProt P00533). Put plainly: Inhibition of EGF-induced EGFR phosphorylation at Tyr1068 in human MDA-MB-231 cells at 0.5 uM by ELISA. The class given is cell-based. An outline of the steps:
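MDA-MB-231 cells pretreated 1 h in serum-free medium, then EGF-stimulated for 15 min and lysed. Equal lysate protein (Bradford) assayed by ELISA kits for p-EGFR (Tyr1068, Tyr845, Tyr1173) and p-HER2. Absorbance read at 450 nm, normalized to total EGFR or HER2.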

Series [10] relates to MDA-MB-231. Put plainly: Cytotoxicity against human MDA-MB-231 cells assessed as cell viability at 5 uM by MTT assay in presence of 100 ng/ml pertussis toxin for 16 hrs. The class given is functional, cell-based.
The test system of series [11] is MDA-MB-231. Put plainly: Inhibition of cell migration in human MDA-MB-231 cells assessed as […] at 1 uM after 24 hrs by wound healing assay. The class given is functional, cell-based.
Series [12] relates to MDA-MB-231. Put plainly: Induction of apoptosis in human […] cells assessed as loss of mitochondrial membrane potential at 5 uM after 24 hrs by JC-1 staining based flow cytometry. The format is functional, cell-based. An outline of the steps:
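Cells treated at 5μM for 24 h, trypsinized, stained with JC-1 (1μg/ml) for 15 min at 37°C, washed in PBS and analysed by flow cytometry in FL1 and FL2 channels.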

The test system of series [13] is MCF7. Put plainly: Induction of apoptosis in human […] cells assessed as increase in Bax to Bcl2 ratio at 5 uM after 24 hrs by immunoblotting analysis. The class given is functional, cell-based. An outline of the steps: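 Immunoblot of Bax and Bcl-2 in cell lysates, loading normalized to actin; mean ± SEM, three independent experiments.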
On the technique in general: A western blot detects proteins with antibodies after separation by electrophoresis.

Series [14] concerns the target Plasminogen activator inhibitor 1 (Homo sapiens) (UniProt P05121). Put plainly: Inhibition of basal level PAI-1 phosphorylation in human MDA-MB-231 cells at 1 uM by ELISA. The format is cell-based.
Series [15] has as its target Epidermal growth factor receptor (Homo sapiens) (UniProt P00533). Put plainly: Inhibition of EGF-induced EGFR phosphorylation at Tyr1068 in human MCF7 cells at 0.5 uM by ELISA. The class given is cell-based.
For series [16] the target is unchanged. Put plainly: Inhibition of EGFR (unknown origin) at 10 uM.
The target of series [17] is Focal adhesion kinase 1 (Homo sapiens) (UniProt Q05397). Put plainly: Inhibition of EGF-induced FAK phosphorylation at Tyr397 in human MDA-MB-231 cells at 1 uM by ELISA. The class given is cell-based.
Series [18] concerns MCF7. Put plainly: Inhibition of TGFbeta expression in human MCF7 cells at 5 uM by ELISA. The class given is functional, cell-based.
Series [19] relates to MCF7. Put plainly: Induction of apoptosis in human […] cells assessed as loss of mitochondrial membrane potential at 5 uM after 24 hrs by JC-1 staining based flow cytometry. The class given is functional, cell-based. In short, it runs like this: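 Cells given 5μM compound for 24 h, trypsinized, stained with JC-1 (1μg/ml) in medium 15 min at 37°C, PBS-washed, analysed by flow cytometry on FL1 and FL2 channels.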

Epidermal growth factor receptor (Homo sapiens), sequence (P00533 whole entry): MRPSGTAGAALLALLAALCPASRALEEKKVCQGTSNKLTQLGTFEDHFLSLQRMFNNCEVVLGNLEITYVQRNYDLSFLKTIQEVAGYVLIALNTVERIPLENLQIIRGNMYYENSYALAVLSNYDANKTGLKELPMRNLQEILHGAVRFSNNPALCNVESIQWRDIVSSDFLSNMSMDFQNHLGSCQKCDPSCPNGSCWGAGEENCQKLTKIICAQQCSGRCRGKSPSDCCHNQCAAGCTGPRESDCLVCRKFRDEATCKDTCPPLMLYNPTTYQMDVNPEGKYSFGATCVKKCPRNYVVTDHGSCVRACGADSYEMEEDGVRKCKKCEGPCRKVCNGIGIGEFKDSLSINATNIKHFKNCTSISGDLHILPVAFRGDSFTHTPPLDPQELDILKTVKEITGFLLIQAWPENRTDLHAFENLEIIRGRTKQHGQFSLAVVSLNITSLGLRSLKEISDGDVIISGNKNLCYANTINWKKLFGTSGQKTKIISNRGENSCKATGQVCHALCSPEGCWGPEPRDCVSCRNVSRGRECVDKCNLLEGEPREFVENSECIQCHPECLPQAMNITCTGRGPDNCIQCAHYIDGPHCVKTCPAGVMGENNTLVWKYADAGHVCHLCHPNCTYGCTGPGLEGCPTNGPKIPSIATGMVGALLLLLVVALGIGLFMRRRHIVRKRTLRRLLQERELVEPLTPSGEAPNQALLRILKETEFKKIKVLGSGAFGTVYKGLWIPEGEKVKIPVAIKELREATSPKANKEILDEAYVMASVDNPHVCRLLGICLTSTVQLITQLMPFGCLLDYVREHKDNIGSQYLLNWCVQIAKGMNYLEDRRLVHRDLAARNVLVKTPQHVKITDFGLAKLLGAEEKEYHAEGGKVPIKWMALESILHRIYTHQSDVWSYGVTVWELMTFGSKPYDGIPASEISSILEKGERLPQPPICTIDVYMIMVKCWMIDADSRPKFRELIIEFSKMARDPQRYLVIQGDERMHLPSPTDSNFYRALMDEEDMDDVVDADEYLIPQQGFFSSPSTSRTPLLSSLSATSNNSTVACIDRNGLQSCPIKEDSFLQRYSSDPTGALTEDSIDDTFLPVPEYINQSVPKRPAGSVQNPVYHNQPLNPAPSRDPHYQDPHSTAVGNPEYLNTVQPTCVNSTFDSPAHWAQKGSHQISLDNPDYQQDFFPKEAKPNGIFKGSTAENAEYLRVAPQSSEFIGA
Focal adhesion kinase 1 (Homo sapiens), sequence (Q05397 2-1052 limits assumed): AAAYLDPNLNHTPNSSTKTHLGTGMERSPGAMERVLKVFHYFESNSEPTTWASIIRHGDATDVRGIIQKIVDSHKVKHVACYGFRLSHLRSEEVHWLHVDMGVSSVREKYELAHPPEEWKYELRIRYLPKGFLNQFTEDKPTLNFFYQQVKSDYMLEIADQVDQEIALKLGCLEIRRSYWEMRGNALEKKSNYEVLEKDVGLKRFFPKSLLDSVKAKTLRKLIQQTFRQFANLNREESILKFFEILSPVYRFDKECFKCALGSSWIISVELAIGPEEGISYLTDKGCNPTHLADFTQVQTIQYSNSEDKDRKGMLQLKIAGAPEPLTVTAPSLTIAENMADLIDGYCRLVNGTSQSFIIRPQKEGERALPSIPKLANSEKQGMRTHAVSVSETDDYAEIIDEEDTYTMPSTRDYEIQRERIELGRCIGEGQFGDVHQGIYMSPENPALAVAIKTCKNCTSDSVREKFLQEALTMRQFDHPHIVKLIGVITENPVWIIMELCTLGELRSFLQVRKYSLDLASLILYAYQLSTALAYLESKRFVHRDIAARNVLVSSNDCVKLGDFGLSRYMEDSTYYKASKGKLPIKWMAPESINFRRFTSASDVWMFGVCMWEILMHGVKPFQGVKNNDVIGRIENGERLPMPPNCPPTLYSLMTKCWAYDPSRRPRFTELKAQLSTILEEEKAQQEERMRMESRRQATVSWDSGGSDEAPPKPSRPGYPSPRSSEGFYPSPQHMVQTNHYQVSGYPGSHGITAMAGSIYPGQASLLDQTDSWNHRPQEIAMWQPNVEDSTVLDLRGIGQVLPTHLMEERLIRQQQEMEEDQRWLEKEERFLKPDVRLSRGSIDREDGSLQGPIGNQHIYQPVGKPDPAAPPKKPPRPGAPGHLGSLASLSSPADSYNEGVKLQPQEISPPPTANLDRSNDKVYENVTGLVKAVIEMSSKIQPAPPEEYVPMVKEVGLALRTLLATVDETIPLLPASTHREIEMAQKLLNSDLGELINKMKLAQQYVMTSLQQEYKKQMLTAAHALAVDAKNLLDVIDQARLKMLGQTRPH
Plasminogen activator inhibitor 1 (Homo sapiens), sequence (P05121 whole entry): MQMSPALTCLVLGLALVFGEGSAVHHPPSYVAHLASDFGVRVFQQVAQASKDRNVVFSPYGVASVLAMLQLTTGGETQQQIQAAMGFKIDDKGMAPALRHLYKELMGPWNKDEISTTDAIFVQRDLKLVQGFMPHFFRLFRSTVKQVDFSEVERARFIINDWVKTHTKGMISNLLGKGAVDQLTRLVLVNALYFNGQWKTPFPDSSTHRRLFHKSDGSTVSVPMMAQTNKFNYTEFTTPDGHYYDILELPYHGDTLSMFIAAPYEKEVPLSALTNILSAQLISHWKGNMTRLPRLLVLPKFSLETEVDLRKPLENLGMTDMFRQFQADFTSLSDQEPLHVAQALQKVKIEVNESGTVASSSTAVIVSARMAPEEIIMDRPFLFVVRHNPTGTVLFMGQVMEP

A word on the EC50: it is the concentration needed to bring the measured effect to its halfway point. Consider `CCN(CC)CCO/N=C(\c1ccc(SC)cc1)c1cccc2ccccc12.O=C(O)C(=O)O`, for which the Activity in series [1] was 2.74%; in series [4], 6.09%. Also, the selectivity ratio in series [2] is 4.7. Moreover, the EC50 in series [3] was 3 µM; in [5] it was 15.6 µM.

Take `CCN(CC)CCO/N=C(\c1ccc(SC)cc1)c1cccc2ccccc12`: the inhibition entry in series [6], in [7], in series [10], in series [16] and in [18] was “inactive” in each case. The outcome in series [8] was inactive. The inhibition result in series [9], in [11], in [14], in series [15] and in series [17] was “Active” each time. Moreover, the result in [12], in series [13] and in series [19] was Active.
